pEC50, pIC50: −log10 of the molar value.
Experiments:
DNA topoisomerase 1 = target: T1, DNA topoisomerase 1 (Homo sapiens, UniProt P11387); test: Inhibition of human DNA topoisomerase 1-mediated DNA cleavage assessed as relaxation of supercoiled pBR322 plasmid DNA after 15 mins by densitometer
T1 sequence (P11387 whole entry): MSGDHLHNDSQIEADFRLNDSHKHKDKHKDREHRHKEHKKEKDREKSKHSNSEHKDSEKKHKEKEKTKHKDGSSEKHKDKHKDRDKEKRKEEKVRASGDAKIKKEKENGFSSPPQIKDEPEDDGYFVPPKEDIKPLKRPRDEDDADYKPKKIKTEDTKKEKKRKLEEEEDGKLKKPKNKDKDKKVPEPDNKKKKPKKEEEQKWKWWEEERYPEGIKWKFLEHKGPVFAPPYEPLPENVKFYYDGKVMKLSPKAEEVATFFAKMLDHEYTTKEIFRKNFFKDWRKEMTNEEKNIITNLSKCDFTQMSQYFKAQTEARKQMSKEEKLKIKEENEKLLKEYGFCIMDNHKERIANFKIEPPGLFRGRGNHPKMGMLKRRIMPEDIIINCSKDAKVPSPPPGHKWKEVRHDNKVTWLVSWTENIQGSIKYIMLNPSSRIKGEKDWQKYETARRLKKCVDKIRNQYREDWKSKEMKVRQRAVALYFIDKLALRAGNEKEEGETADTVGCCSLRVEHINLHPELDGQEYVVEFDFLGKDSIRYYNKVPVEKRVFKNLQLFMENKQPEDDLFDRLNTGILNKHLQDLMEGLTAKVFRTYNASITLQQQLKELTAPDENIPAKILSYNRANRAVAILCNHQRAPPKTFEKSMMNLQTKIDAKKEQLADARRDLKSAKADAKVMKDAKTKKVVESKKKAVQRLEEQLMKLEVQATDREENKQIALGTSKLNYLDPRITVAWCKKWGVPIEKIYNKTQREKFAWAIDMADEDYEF

P388/S = test: Cytotoxicity against mouse P388/S cells after 72 hrs by colorimetric tetrazolium-formazan method; assay type: functional, cell-based
Outline: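 Murine leukaemia P388 cells were exposed to compound for 72 h. Viability was read by the colorimetric tetrazolium-formazan method.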

MKN-45 [1] = test: Cytotoxicity against human MKN45 cells after 72 hrs; assay type: functional, cell-based; settings: MKN-45, 72 h
Outline: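 MKN-45 human stomach cancer cells were incubated with compound for 72 h. Cytotoxicity was measured by the colorimetric tetrazolium-formazan method and by sulforhodamine B dye staining.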

DLD-1 = test: Cytotoxicity against human DLD1 cells after 72 hrs; assay type: functional, cell-based; settings: DLD-1, 72 h
[2] = Inhibition of PKC
Outline: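 Protein kinase C inhibition assay, with Histone II-As as substrate.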

[3] = target: Epidermal growth factor receptor (Homo sapiens, UniProt P00533); test: Inhibition of EGFR
Outline: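 Kinase-inhibition assay against EGF receptor kinase, with Poly(Glu4Tyr1) as substrate.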

MKN-45 [4] = test: Antitumor activity in human MKN45 cells xenografted iv dosed nude mouse assessed as tumor growth inhibition administered 5 times per week for 2 weeks at tumor growth of >= 0.2 cm2; assay type: functional
Outline: (§1)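 Human MKN-45 (stomach) or MX-1 (breast) cells implanted subcutaneously into a side flank of nude mice. Compound given iv five times/week. GID₇₅ is the approximate dose giving 75% growth inhibition. LD₁₀ is the approximate 10% lethal dose at that schedule. Safety margin is LD₁₀/GID₇₅.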

Mus musculus [5] = test: Toxicity in human MKN45 cells xenografted iv dosed nude mouse; assay type: organism-based, MKN-45; settings: in vivo
Outline: (§2)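 Toxicity was taken as LD10, the approximate dose lethal to 10% of nude mice at the treatment schedule. Mice bore subcutaneous side-flank MKN-45 or MX-1 xenografts and received iv dosing, either five times/week or twice/week for two consecutive weeks.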

[6] = Safety margin, ratio of LD10 for nude mouse to GID75 for human MKN45 cells; assay type: toxicity, cell-based; settings: mkn-45
Outline: (§3)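 Nude mice carried MKN-45 or MX-1 tumours implanted subcutaneously in a side flank. Compounds were given iv, either five times/week or twice/week for two consecutive weeks. The twice/week arm started once tumours reached 0.2 cm³ or larger. GID75 is the approximate dose giving 75% tumour growth inhibition, and LD10 is the approximate 10% lethal dose at that schedule. Safety margin = LD10/GID75.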

MX1 = test: Antitumor activity in human MX1 cells xenografted iv dosed nude mouse assessed as tumor growth inhibition administered 5 times per week for 2 weeks at tumor growth of >= 0.2 cm2; assay type: functional; outline: as §1
Mus musculus [7] = test: Toxicity in human MX1 cells xenografted iv dosed nude mouse; assay type: organism-based; settings: in vivo; outline: as §2
[8] = Safety margin, ratio of LD10 for nude mouse to GID75 for human MX1 cells; assay type: toxicity, cell-based; outline: as §3

Chain of Epidermal growth factor receptor (P00533 whole entry): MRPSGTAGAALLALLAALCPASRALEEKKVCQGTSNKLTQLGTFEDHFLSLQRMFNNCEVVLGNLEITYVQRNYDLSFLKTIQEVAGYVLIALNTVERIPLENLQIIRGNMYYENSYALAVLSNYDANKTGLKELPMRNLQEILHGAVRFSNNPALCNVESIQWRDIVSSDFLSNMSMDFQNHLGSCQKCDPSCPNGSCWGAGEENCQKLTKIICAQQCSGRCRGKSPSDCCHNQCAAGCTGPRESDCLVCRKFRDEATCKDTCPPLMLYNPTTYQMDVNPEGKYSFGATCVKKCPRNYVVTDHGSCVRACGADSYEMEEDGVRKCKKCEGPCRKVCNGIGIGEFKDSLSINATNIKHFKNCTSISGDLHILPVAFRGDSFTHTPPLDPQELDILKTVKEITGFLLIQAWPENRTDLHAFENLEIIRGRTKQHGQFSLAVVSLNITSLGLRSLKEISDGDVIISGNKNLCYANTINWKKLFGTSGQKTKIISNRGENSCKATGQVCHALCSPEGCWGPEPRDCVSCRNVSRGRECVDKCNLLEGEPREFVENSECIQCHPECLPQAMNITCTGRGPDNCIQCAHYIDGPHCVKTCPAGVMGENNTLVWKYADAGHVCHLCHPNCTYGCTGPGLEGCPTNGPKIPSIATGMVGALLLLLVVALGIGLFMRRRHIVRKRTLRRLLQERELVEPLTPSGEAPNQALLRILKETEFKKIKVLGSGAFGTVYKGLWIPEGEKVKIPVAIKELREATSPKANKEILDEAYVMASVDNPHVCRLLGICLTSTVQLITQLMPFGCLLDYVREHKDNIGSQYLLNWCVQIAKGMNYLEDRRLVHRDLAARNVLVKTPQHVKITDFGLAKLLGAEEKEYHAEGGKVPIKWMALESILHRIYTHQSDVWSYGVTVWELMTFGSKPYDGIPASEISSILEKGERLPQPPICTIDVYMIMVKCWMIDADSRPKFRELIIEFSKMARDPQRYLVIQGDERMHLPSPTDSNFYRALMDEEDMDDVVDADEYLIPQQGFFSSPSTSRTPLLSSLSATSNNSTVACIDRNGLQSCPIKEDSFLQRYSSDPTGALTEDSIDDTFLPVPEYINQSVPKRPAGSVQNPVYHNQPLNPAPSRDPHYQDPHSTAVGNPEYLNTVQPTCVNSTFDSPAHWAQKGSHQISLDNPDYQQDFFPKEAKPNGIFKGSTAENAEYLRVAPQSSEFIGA

O=C1c2c(c3c4ccc(O)cc4n([C@@H]4O[C@H](CO)[C@@H](O)[C@H](O)[C@H]4O)c3c3[nH]c4cc(O)ccc4c23)C(=O)N1NC(CO)CO [EDOTECARIN]
pEC50 (DNA topoisomerase 1): 7.29
pIC50 (P388/S): 8.82
pIC50 (MKN-45 [1]): 8.32
pIC50 (DLD-1): 7.15
pIC50 [2]: 4.74
pIC50 [3]: < 3.70
GID75 (MKN-45 [4]): 45 mg/m2
LD10 (Mus musculus [5]): > 1600 mg/m2
selectivity ratio [6]: > 36
GID75 (MX1): 160 mg/m2
LD10 (Mus musculus [7]): > 2000 mg/m2
selectivity ratio [8]: > 13

Source: ChEMBL document CHEMBL1138509, “Synthesis and biological activities of topoisomerase I inhibitors, 6-arylmethylamino analogues of edotecarin” (J Med Chem, 2009)
